Assay results reported in ChEMBL document CHEMBL4665734, “Optimization of globomycin analogs as novel gram-negative antibiotics” (Bioorg Med Chem Lett, 2020).
Values after ≈ are worked out from the molar mass of the structure shown. Starred links: 1 amine or outer side, 2 acyl side, 3 side chain; linkers in the order of their positions; H or OH if unused. Non-standard residues stand in square brackets, D forms with d. Residues, ends and D or L forms follow the SMILES beside them. *: point of attachment. dAlaψ(CH2NBu)Nle = CCCC[C@@H](C(=O)[*:2])N(CCCC)C[C@@H](C)N[*:1]; X1 = CCCCCC[C@@H](OC[C@@H](C)N[*:1])[C@@H](C)C(=O)[*:2]; Cyclobutyl(trans-3-NH2) = N[C@H]1C[C@H](*)C1; X4 = CCCCCCN(CCN[*:1])[C@@H](C)C(=O)[*:2]; Propyl(3-guanidino) = N=C(N)NCCC*; aThr = C[C@H](O)[C@H](N)C(=O)O; NMeL = CN[C@@H](CC(C)C)C(=O)O; Chg = N[C@H](C(=O)O)C1CCCCC1; NMeNva = CCC[C@H](NC)C(=O)O; Propyl(3-NMe2) = CN(C)CCC*; Dap = NC[C@H](N)C(=O)O; Propyl(3-NH2) = NCCC*; X11 = NCCCC*

Legend:
[1] = Stability of the compound in human plasma assessed as parent compound remaining after 24 hrs; format: ADME, cell-free; conditions: read-out: Stabilty
Method in brief: (§1)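 Test compound incubated for 24 hour in human, rat or mouse plasma. Stability is reported as the percentage of parent compound remaining.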

[2] = Stability of the compound in mouse plasma assessed as parent compound remaining after 24 hrs; format: ADME, cell-free; conditions: read-out: Stabilty; method in brief: as §1
Escherichia coli = assay: Inhibition of LspA in Escherichia coli CFT073imp4213 harboring outer membrane-permeable mutant assessed as inhibition of bacterial growth
Method in brief: (§2)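 Read-out is the minimum inhibitory concentration, reported in µM.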

Escherichia coli CFT073 = assay: Inhibition of LspA in wild type Escherichia coli CFT073 assessed as inhibition of bacterial growth; method in brief: as §2
[3] = Growth inhibition of Staphylococcus aureus USA300
[4] = Lipophilicity, logD of the compound at pH 7.4; conditions: buffer, pH 7.4, logD
[5] = Stability of the compound in rat plasma assessed as parent compound remaining after 24 hrs; format: ADME, cell-free; conditions: read-out: Stabilty; method in brief: as §1
[6] = Protein binding in rat plasma; format: ADME, cell-free; conditions: read-out: PPB (converted)
[7] = Protein binding in mouse plasma; format: ADME, cell-free; conditions: read-out: PPB (converted)
[8] = Clearance in rat liver microsomes; format: ADME, Microsome
Method in brief: (§3)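 Intrinsic clearance in rat or mouse liver microsomes, expressed in mL/min/kg.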

[9] = Clearance in mouse liver microsomes; format: ADME, Microsome; method in brief: as §3
[10] = Clearance in iv dosed rat; format: ADME, organism-based; conditions: in vivo
[11] = Half life in iv dosed rat; format: ADME, organism-based; conditions: in vivo
Klebsiella pneumoniae = assay: Inhibition of LspA in Klebsiella pneumoniae assessed as inhibition of bacterial growth
Pseudomonas aeruginosa = assay: Inhibition of LspA in Pseudomonas aeruginosa assessed as inhibition of bacterial growth
Acinetobacter baumannii = assay: Inhibition of LspA in Acinetobacter baumannii assessed as inhibition of bacterial growth

Row | Structure (SMILES) | remaining at 24 h [1] [%] | remaining at 24 h [2] [%] | MIC (Escherichia coli) [µM] | MIC (Escherichia coli CFT073) [µM] | MIC [3] [µM] | logD [4] | also measured
1 | CCCCCC[C@H]1C(=O)N(C)[C@@H](CC(C)C)C(=O)N[C@@H](C2CCCCC2)C(=O)N[C@@H](CN)C(=O)N[C@@H]([C@H](C)O)C(=O)NCCN1C | 92 | 81 | 0.39 (≈ 0.254 µg/mL) | 12 (≈ 7.82 µg/mL) | 100 (≈ 65.2 µg/mL) | – | –
2 | CCCCCC[C@H]1OC[C@@H](C)NC(=O)[C@H]([C@H](C)O)NC(=O)[C@H](CN)NC(=O)[C@H](C2CCCCC2)NC(=O)[C@H](CC(C)C)N(C)C(=O)[C@@H]1C | 93 | 94 | 0.034 (≈ 0.0232 µg/mL) | 2.9 (≈ 1.97 µg/mL) | 71 (≈ 48.3 µg/mL) | – | –
3 | CCCCCC[C@H]1OCCCNC(=O)[C@H]([C@H](C)O)NC(=O)[C@H](CN)NC(=O)[C@H](C2CCCCC2)NC(=O)[C@H](CC(C)C)N(C)C(=O)[C@@H]1C | 96 | 101 | 0.39 (≈ 0.266 µg/mL) | 12 (≈ 8.17 µg/mL) | 100 (≈ 68.1 µg/mL) | – | –
4 | CCCCCCN1CCCNC(=O)[C@H]([C@H](C)O)NC(=O)[C@H](CN)NC(=O)[C@H]([C@H](C)CC)NC(=O)[C@H](CC(C)C)N(C)C(=O)[C@@H]1C | 101 | 100 | 12.5 (≈ 8 µg/mL) | > 100 | > 100 | – | –
5 | CCCCCC[C@H]1OC[C@H](C)NC(=O)[C@H]([C@H](C)O)NC(=O)[C@H](CN)NC(=O)[C@H](C2CCCCC2)NC(=O)[C@H](CC(C)C)N(C)C(=O)[C@@H]1C | 88 | 93 | 1 (≈ 0.681 µg/mL) | 84 (≈ 57.2 µg/mL) | 71 (≈ 48.3 µg/mL) | – | –
6 | CCCC[C@H]1C(=O)N(C)[C@@H](CCC)C(=O)N[C@@H](C2CCCCC2)C(=O)N[C@@H](CN)C(=O)N[C@@H](CO[C@H]2C[C@H](N)C2)C(=O)N[C@H](C)CN1CCCC (cyclo([Chg][Dap]S(Cyclobutyl(trans-3-NH2))[dAlaψ(CH2NBu)Nle][NMeNva])) | 105 | 55 | – | 6.3 (≈ 4.54 µg/mL) | 50 (≈ 36.1 µg/mL) | 1.5 | remaining at 24 h [5]: 58%; fraction unbound [6]: 0.047; fraction unbound [7]: 0.026; CLhep predicted [8]: < 0.366 L/h/kg; CLhep predicted [9]: 1.92 L/h/kg; clearance [10]: 1.44 L/h/kg; half-life [11]: 6.8 h; MIC (Klebsiella pneumoniae): 25 µM (≈ 18 µg/mL); MIC (Pseudomonas aeruginosa): 100 µM (≈ 72.1 µg/mL); MIC (Acinetobacter baumannii): 25 µM (≈ 18 µg/mL)
7 | CCCCCC[C@H]1OC[C@@H](C)NC(=O)[C@H](COCCCN)NC(=O)[C@H](CN)NC(=O)[C@H](C2CCCCC2)NC(=O)[C@H](CC(C)C)N(C)C(=O)[C@@H]1C (cyclo([Chg][Dap]S(Propyl(3-NH2))[X1][NMeL])) | – | – | 0.28 (≈ 0.203 µg/mL) | 11 (≈ 7.96 µg/mL) | 100 (≈ 72.4 µg/mL) | 1.5 | –
8 | CCCCCC[C@H]1OC[C@@H](C)NC(=O)[C@H](COCCCN(C)C)NC(=O)[C@H](CN)NC(=O)[C@H](C2CCCCC2)NC(=O)[C@H](CC(C)C)N(C)C(=O)[C@@H]1C (cyclo([Chg][Dap]S(Propyl(3-NMe2))[X1][NMeL])) | – | – | 0.39 (≈ 0.293 µg/mL) | 25 (≈ 18.8 µg/mL) | 100 (≈ 75.2 µg/mL) | 2.1 | –
9 | CCCCCC[C@H]1OC[C@@H](C)NC(=O)[C@H](COCCCNC(=N)N)NC(=O)[C@H](CN)NC(=O)[C@H](C2CCCCC2)NC(=O)[C@H](CC(C)C)N(C)C(=O)[C@@H]1C (cyclo([Chg][Dap]S(Propyl(3-guanidino))[X1][NMeL])) | – | – | 0.2 (≈ 0.153 µg/mL) | 4.4 (≈ 3.37 µg/mL) | 5 (≈ 3.83 µg/mL) | 2 | –
10 | CCCCCC[C@H]1OC[C@@H](C)NC(=O)[C@H](COCCCCN)NC(=O)[C@H](CN)NC(=O)[C@H](C2CCCCC2)NC(=O)[C@H](CC(C)C)N(C)C(=O)[C@@H]1C (cyclo([Chg][Dap]S(X11)[X1][NMeL])) | – | – | 0.18 (≈ 0.133 µg/mL) | 7 (≈ 5.17 µg/mL) | 56 (≈ 41.3 µg/mL) | 1.7 | –
11 | CCCCCCN1CCNC(=O)[C@H]([C@H](C)O)NC(=O)[C@H](CN)NC(=O)[C@H](C2CCCCC2)NC(=O)[C@H](CC(C)C)N(C)C(=O)[C@@H]1C (cyclo([Chg][Dap][aThr][X4][NMeL])) | 95 | 112 | 0.5 (≈ 0.326 µg/mL) | 25 (≈ 16.3 µg/mL) | > 100 | – | –
